Screens deposited in PubChem BioAssay by several laboratories.
Rows were chosen to be rich in hits. Some 1.9% of all compounds tested hit in one or more screens of this group.
Runt-SMMHC FRET: inhibitors of human RUNX1 Runt domain binding to CBFb-SMMHC | inhibition, % at 20 µM | Cerulean-Runt/Venus-CBFb-SMMHC FRET ratio 530/480, 1 h | 0.74% of 220,000 active;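 active = mean inhibition across duplicate retests at 20 µM reaching about 50%, limit read from the data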;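 note: 0% = DMSO wells and 100% = wells with excess untagged CBFb-SMMHC; inhibitors lower the FRET ratio by blocking Runt binding to CBFb-SMMHC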
Runt-CBFb FRET: blocks binding of human RUNX1 Runt domain to CBFb; Q01196+Q13951; Cerulean-Runt/Venus-CBFb FRET ratio 530/480, 1 h; inhibition, % at 20 µM; 0.46% of 220,000 active; AID 1496;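 active = inhibition over about 50% at 20 µM in the single-dose screen, limit read from the data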;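 note: 0% = DMSO wells and 100% = excess unlabeled CBFb competitor control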
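Measured by: fluorescence energy transfer, 422 nm excitation, 530/480 nm emission; Assay system: Cerulean-Runt domain; Medium: Tris pH 7.5 buffer with BSA; Measure: loss of energy transfer signal; Controls: 5 µM unlabeled CBFb as full-inhibition high control; Incubation: protein complex preformed 1 h, compound exposure 1 h, room temperature, dark.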
RanGTP-Imp inh: inhibitors of RanGTP-importin-beta interaction, primary screen, biochemical, FRET, CFP-Ran, YFP-importin-beta, homogeneous; cell-free CFP-Ran/YFP-importin-beta FRET ratio; inhibition, % (concentration not given with the values); 1.1% of 300,000 active; AID 2216;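 active = more than half of the replicate wells show a fall in the fluorescence ratio signal beyond about 16%, limit read from the data, passing the limit was not always enough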;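 note: 0% = DMSO wells and 100% = Ran loaded with GDP instead of GTP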
LANA-H2B inh: blocks KSHV LANA binding to histone H2A/H2B. Q9QR71. cell-free LANA-H2A/H2B peptide, fluorescence polarization. inhibition, % (no concentration beside the values). 0.6% of 320,000 active; in the data active = inhibition mostly above about 10%, no sharp cut-off; inactive = mostly below about 6.7%
CaV13 FRET inh: Disruptors of the CACNA1D IQ motif to Ca2+-dependent inactivation inhibitor domain association, primary screening, Förster resonance energy transfer in intact living …; inhibition, % at 12.3 µM; HEK cells, CFP/YFP FRET ICDI-IQ, plate reader, 10 min; percent FRET-ratio fall versus neutral wells; 0.098% of 340,000 active; AID 743397;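 active = mean replicate inhibition of at least 30% and at least 1% of replicates passing that level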;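 note: 0% = median of the neutral control wells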
HDAC3 inhib: inhibitors of human histone deacetylase 3. AID 2718. inhibition, % at 8.3 µM. 0.15% of 320,000 active. recombinant HDAC3, fluorogenic peptide/trypsin coupled, fluorescence; in the data active = inhibition above about 26%, passing the limit was not always enough
Starred values were filed as active, the others as inactive; . = no result shown; ! = not active in a repeat.

SMILES	Runt-SMMHC FRET	Runt-CBFb FRET	RanGTP-Imp inh	LANA-H2B inh	CaV13 FRET inh	HDAC3 inhib
CCCOc1ccc(C(CC(=O)O)NC(=O)C(c2ccccc2)c2ccccc2)cc1 (stereo not given)	.	.	.	1	-2	-4
COC(=O)N/N=C/c1ccc(-c2ccc(Cl)cc2Cl)o1	-2	-2	4	-2	-6	-8
O=c1[nH]c2cc3c(cc2cc1CN(Cc1nnnn1CC1CCCO1)C1CCCC1)OCO3 (stereo not given)	-142	-5	-31	1	-2	-22
NCCc1cnc[nH]1	-1	-1	1	22*!	-4	-3
Nc1cccc2nc3ccccc3cc12	58*	20	176*	-35	.	.
O=C(O)C1Nc2c(C(=O)N3CCOCC3)cccc2C2C=CCC12 (stereo not given)	9	15	1	0	.	-3
O=C(COc1ccc(S(=O)(=O)N2CCOCC2)cc1)Nc1ccccc1C(F)(F)F	2	2	27*	1	-5	0
O=C(CN1C(=O)NC(Cc2ccccc2)C1=O)NC(=O)NC1CCCCC1 (stereo not given)	0	0	0	-6	-5	0
CNc1nc(-c2ccccc2)[n+](-c2ccc(C)cc2)s1	56*	10	-1	1	-8	42*
Cc1ccc(-n2nc(C)c3onc(C)c3c2=O)cc1	1	1	-2	28*	-5	2
COc1cc(C2Nc3ccccc3NC3=C2C(=O)CC(c2ccc(OC)c(OC)c2)C3)ccc1O (stereo not given)	56*	11	5	-1	-2	5
CC1CCc2sc3ncn4nc(C(=O)NCc5ccco5)nc4c3c2C1 (stereo not given)	-4	-2	120*	2	-4	-7
CN1CCc2nc(NC(=O)COc3ccc4ccccc4c3)sc2C1	51	.	8	-5	4	2
COCCCNC(=O)C(=O)Nc1cc2c3c(c1)CCC(=O)N3CCC2	.	.	1	0	-3	1
COc1ccc(C)cc1S(=O)(=O)Nc1ccncc1	-4	1	14*	-9	-20	2
COc1ccc(NC(C)=O)cc1S(=O)(=O)NCCc1ccccn1	.	.	.	30*	-5	0
Cc1cc(=O)oc2c(CN(CC(C)C)CC(C)C)c(O)ccc12	77*	42	0	2	-5	-324
Cc1[nH]c(-c2ccc3c(c2)OCO3)nc1C(=O)O	-2	0	1	-1	-5	-8
COc1ccc(C(=O)n2cnnc2N)cc1	2	2	-3	0	-6	81*
COc1ccc(C(=O)O)cc1S(=O)(=O)NCc1ccccn1	.	.	-1	2	-3	3
O=C(CN1CCCCCC1)N/N=C/c1cccs1	2	0	1	2	-6	0
COc1ccc(N2CCN(C(=O)CC(C)S(=O)(=O)c3ccc4c(c3)NC(=O)CO4)CC2)cc1 (stereo not given)	.	.	4	-2	-4	2
COc1cc(NS(=O)(=O)c2ccc(N/C=C\C(=O)c3ccc(F)cc3)cc2)nc(OC)n1	72*	29	4	-1	-3	-7
Cc1ccc(CNC(=O)CCNS(=O)(=O)c2ccc3c(c2)c(=O)n(C)c(=O)n3C)cc1	2	-1	8	-2	-7	-1
Cc1ccc(NC(=O)CN2CCCC2c2cccn2C)c(Br)c1 (stereo not given)	.	.	.	-9	-2	2
COc1ccc(OC)c(/C=C/C(=O)N2C(=O)c3cccc(N)c3C2=O)c1	79	-36	7	-7	-7	-10
O=C(Nc1cccc(Cl)c1)N(Cc1nc2ccccc2c(=O)[nH]1)C1CCCC1	-3	-2	2	0	.	-2
N#C/C(=C(/O)COC(=O)CCc1ccc(S(=O)(=O)N2CCOCC2)cc1)c1nc2ccccc2[nH]1	49	13	29*	0	.	-8
O=C(O)c1ccc(Oc2c(C(F)(F)F)oc3cc(O)ccc3c2=O)cc1	-13	-3	24*	-4	-2	0
